Sampled rows, rich in hits. Any-hit rate of the full collection: about 1.4%.
MT1-MMP act inh: blocks activation of human MT1-MMP | P50281 | HT1080 RFP-PRO-GFP cells, GFP/RFP ratio fluorescence, overnight; percent of plate control window, DMSO zero | GFP/RFP ratio change, % at 20 µM | 360,000 compounds, 0.061% hits | AID 651647;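 active means GFP/RFP ratio change of at least 30% with cell ATP level not reduced by more than half and red fluorescence within 50% of control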
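Material: RFP-PRO-GFP reporter HT1080 cells. Dosing: single-point 20 µM compound, 1% DMSO. Controls: DMSO and RFP-L50D-GFP cell wells. Timing: cells overnight before dosing, compound overnight, 37 °C, 5% CO2. Measure: GFP/RFP fluorescence ratio.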
SKN-1 block: inhibitors of C. elegans SKN-1 | inhibition, % at 21.8 µM | 360,000 compounds, 0.49% hits | AID 624304 | C. elegans VP596 Pgst-4::GFP/RFP ratio, acrylamide-induced, 24 h;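 active means interference check ratio from 0.5 to 1.5 plus GFP to RFP signal ratio inhibition reaching or exceeding a fixed threshold, cut at about 30% in these data, passing the limit was not always enough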
iPSC survival up: increases survival of single human iPS cells; hiPSC single-cell survival, ATPlite luminescence; 100% = ROCK inhibitor wells, 0% = DMSO; AID 602274; survival enhancement, % at 20 µM; 360,000 compounds, 0.044% hits; in the data active means survival enhancement above about 18%;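 further: cells exposed to compounds for 16 hours before the ATP read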
CendR NRP1 mod: alters CendR peptide binding to human NRP-1; AID 602438; FAM-RPARPAR peptide binding to NRP-1, fluorescence polarization; 360,000 compounds, 0.85% hits; inhibition, % at 25 µM;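 active means inhibition or corrected inhibition above about 18%, plus a signal ratio from 0.5 to 1.5, limit read from the data, passing the limit was not always enough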
Target sequence (O14786 whole entry, looked up): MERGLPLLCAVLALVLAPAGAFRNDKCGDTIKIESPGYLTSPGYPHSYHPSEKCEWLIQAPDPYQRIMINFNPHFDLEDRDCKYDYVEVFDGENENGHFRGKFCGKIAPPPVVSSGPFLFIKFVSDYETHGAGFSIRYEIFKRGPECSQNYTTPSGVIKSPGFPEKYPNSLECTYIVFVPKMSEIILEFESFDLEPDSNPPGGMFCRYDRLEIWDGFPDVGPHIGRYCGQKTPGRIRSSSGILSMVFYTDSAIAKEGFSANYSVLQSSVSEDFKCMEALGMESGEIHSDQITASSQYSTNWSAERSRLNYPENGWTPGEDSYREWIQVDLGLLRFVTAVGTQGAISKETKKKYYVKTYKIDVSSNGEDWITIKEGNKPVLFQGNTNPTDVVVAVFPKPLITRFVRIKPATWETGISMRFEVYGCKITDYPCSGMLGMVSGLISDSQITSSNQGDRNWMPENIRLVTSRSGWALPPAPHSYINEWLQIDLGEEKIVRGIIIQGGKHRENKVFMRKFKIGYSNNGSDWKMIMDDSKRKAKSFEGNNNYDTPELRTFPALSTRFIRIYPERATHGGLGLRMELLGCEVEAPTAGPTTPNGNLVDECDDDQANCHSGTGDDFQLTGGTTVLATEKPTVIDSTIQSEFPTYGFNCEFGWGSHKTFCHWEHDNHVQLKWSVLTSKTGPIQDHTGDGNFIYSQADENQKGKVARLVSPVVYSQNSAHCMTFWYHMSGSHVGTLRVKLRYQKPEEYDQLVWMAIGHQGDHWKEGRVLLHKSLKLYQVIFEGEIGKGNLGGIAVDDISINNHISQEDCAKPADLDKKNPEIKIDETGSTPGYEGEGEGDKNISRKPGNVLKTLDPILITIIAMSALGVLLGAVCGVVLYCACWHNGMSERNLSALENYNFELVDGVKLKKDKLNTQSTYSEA
The depositor's hits bear a star.

What do the screens show for `CCc1cc(=O)oc2cc(OC3CCCCC3=O)ccc12` (stereo not drawn)?
MT1-MMP act inh: 1.9; SKN-1 block: -2.2; iPSC survival up: -0.1; CendR NRP1 mod: 0.3

What do the screens show for `OCCCc1n[nH]c(=S)n1-c1ccccc1`?
MT1-MMP act inh: 0.7; SKN-1 block: -4.0; iPSC survival up: -2.1; CendR NRP1 mod: 23.4*

Results for O=C(NCC(c1cccnc1)N1CCN(c2ccc(F)cc2)CC1)c1ccc2c(c1)OCO2 (stereo not drawn) ?
MT1-MMP act inh: 1.4; SKN-1 block: 42.3*; iPSC survival up: 4.2; CendR NRP1 mod: 1.0

Results for COC1(OC)N=C(N)C2(C#N)C(c3cccc(Oc4ccccc4)c3)C12C#N (stereo not drawn) ?
MT1-MMP act inh: 1.0; SKN-1 block: 3.9; iPSC survival up: 5.2; CendR NRP1 mod: 25.8*

Results for CCOc1ccccc1NC(=O)Cn1c(=O)oc2cc(Cl)ccc21 ?
MT1-MMP act inh: -0.5; SKN-1 block: 35.1*; iPSC survival up: 2.0; CendR NRP1 mod: -13.5

What do the screens show for `CCCCN1C(C)=CC(=C2C(=O)c3ccccc3C2=O)C=C1C`?
MT1-MMP act inh: 8.0; SKN-1 block: 38.3*; iPSC survival up: -2.4; CendR NRP1 mod: 14.8

How did CCN(CC)c1cc2c(c3c1ccn3C)C1CCC2O1 (stereo not drawn) do in these assays?
MT1-MMP act inh: 4.0; SKN-1 block: 5.1; iPSC survival up: -0.9; CendR NRP1 mod: 8.0

How did O=C1CCN(Cc2cccnc2)CCN1[C@H](CO)c1ccccc1 do in these assays?
MT1-MMP act inh: 1.4; SKN-1 block: 11.4; iPSC survival up: -0.1; CendR NRP1 mod: 22.0*

What do the screens show for `CC(=O)CSc1nc2ccccc2s1`?
MT1-MMP act inh: 0.1; SKN-1 block: 34.2*; iPSC survival up: 5.0; CendR NRP1 mod: 11.3

How did COc1ccc(-c2cc(=O)oc3cc(OCC(=O)N(C)C)ccc23)cc1 do in these assays?
MT1-MMP act inh: -8.0; SKN-1 block: 37.0*; iPSC survival up: -0.1; CendR NRP1 mod: 1.5

What do the screens show for `O=C(CCN1CCCCCC1)Nc1ccccc1F`?
MT1-MMP act inh: 2.0; SKN-1 block: 49.1*; iPSC survival up: 3.4; CendR NRP1 mod: -14.5

How did Cc1sc(NC(=O)c2ccco2)c(C(c2cccnc2)N2CCCC2)c1C (stereo not drawn) do in these assays?
MT1-MMP act inh: 1.7; SKN-1 block: 29.5*; iPSC survival up: -1.2; CendR NRP1 mod: -3.1

What do the screens show for `CCN(CC)S(=O)(=O)c1ccc(N2CCOCC2)c(NC(=O)c2ccc(N3CCCC3=O)cc2)c1`?
MT1-MMP act inh: 5.2; SKN-1 block: -3.6; iPSC survival up: 0.5; CendR NRP1 mod: -0.5

What do the screens show for `Cc1c(C(=O)NCc2ccccc2)oc2ccc(S(=O)(=O)N3CCCC3)cc12`?
MT1-MMP act inh: -2.8; SKN-1 block: -7.0; iPSC survival up: 0.5; CendR NRP1 mod: -1.1

How did O=C(NC1CCCCC1)c1cc(S(=O)(=O)N2CCCC2)ccc1Cl do in these assays?
MT1-MMP act inh: 2.0; SKN-1 block: 8.4; iPSC survival up: -0.3; CendR NRP1 mod: 22.2*

Results for CCOc1ccc2c(=O)c(Oc3ccccc3OCC)coc2c1 ?
MT1-MMP act inh: -7.3; SKN-1 block: 36.1*; iPSC survival up: 6.8; CendR NRP1 mod: -2.9

Results for CC(C)(C)NC(=O)NC12CC3CC(CC(C3)C1)C2 ?
MT1-MMP act inh: -1.7; SKN-1 block: 15.2; iPSC survival up: 0.8; CendR NRP1 mod: 22.3*

Results for CC(C)CC(C(=O)NCc1ccccn1)N1C(=O)c2ccccc2C1=O (stereo not drawn) ?
MT1-MMP act inh: -2.1; SKN-1 block: 41.8*; iPSC survival up: -0.4; CendR NRP1 mod: -1.0

Results for CC(Oc1cccc(Cl)c1)C(=O)Nc1ccccc1N1CCCCC1 (stereo not drawn) ?
MT1-MMP act inh: 3.4; SKN-1 block: 14.9; iPSC survival up: -0.6; CendR NRP1 mod: 27.8*

Results for Cc1c(C(=O)Nc2cccc(C(F)(F)F)c2)oc2ccc(S(=O)(=O)N3CCOCC3)cc12 ?
MT1-MMP act inh: 4.9; SKN-1 block: 36.3*; iPSC survival up: 4.1; CendR NRP1 mod: -5.3

Results for CCOC(=O)C1(Cc2cccc(Cl)c2)CCCN(C(=O)c2cc(C)n(C)n2)C1 (stereo not drawn) ?
MT1-MMP act inh: 2.9; SKN-1 block: 14.8; iPSC survival up: -0.6; CendR NRP1 mod: -7.6

Results for Cc1c(Cl)cccc1NC(=S)NCc1cccn1C ?
MT1-MMP act inh: -3.8; SKN-1 block: -1.7; iPSC survival up: 0.1; CendR NRP1 mod: 28.3*

Assay outcomes: PubChem BioAssay, Sanford-Burnham Center for Chemical Genomics
